# Legend:
# [1] = system: Stomach; test: Biodistribution in ICR mouse stomach assessed per organ at 370 kBq, iv after 2 mins by gamma-counting analysis; type: ADME, organism-based; details: in vivo
# Procedure, shortened: (§1)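 Male ICR mice, n = 5 per time point, given the radiotracer in saline (370 kBq, 0.1 mL) by intravenous injection. Killed by decapitation at 2, 30, 60 or 120 min. Organs were excised, weighed and gamma-counted with decay correction. Uptake is expressed as % injected dose per gram of wet tissue against diluted standards of the injected material; stomach and intestine are expressed as % injected dose per organ. Mean ± SD.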
# [2] = Ratio of drug uptake from ICR mouse brain to blood after 120 mins; type: ADME, tissue-based; details: brain and blood
# [3] = system: Intestine; test: Biodistribution in ICR mouse intestine assessed per organ at 370 kBq, iv after 120 mins by gamma-counting analysis; type: ADME, organism-based; details: in vivo, 2 h
# Procedure, shortened: (§2)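 Male ICR mice (n = 5) got 370 kBq iv in 0.1 mL saline and were decapitated at 2, 30, 60 or 120 min. Whole intestine was γ-counted and expressed as percent injected dose per organ, decay-corrected, mean ± SD.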
# [4] = system: Blood; test: Biodistribution in ICR mouse blood assessed as radiotracer accumulation at 370 kBq, iv after 60 minutes by gamma-counting analysis in presence of SA4503; type: ADME, organism-based; details: in vivo, 1 h
# Procedure, shortened: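 Male ICR mice got saline or SA4503 (0.1 mL; 2, 5, 10 or 2.2 μmol/kg) via tail vein 5 min before 370 kBq tracer (0.1 mL) iv. They were decapitated at 60 min and tissues γ-counted. Percent change was taken against saline controls, with two-tailed Student's t test, p ≤ 0.05.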
# [5] = Ratio of drug uptake from ICR mouse brain to blood after 30 mins; type: ADME, tissue-based; details: brain and blood
# [6] = system: Intestine; test: Biodistribution in ICR mouse intestine assessed per organ at 370 kBq, iv after 60 mins by gamma-counting analysis in presence of haloperidol relative to control; type: ADME, organism-based; details: in vivo, 1 h
# Procedure, shortened: (§3)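 Male ICR mice (n = 5) got saline or haloperidol (0.1 mL, 1.0 mg/kg) via tail vein 5 min before 370 kBq tracer iv. Tissues were taken 60 min later and γ-counted as %ID/g (intestine as %ID/organ). Control and blocked groups were compared by two-tailed independent Student's t test, p ≤ 0.05.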
# [7] = Stability of the compound in mouse plasma at 37 degC up to 4 hrs; type: ADME, cell-free
# Procedure, shortened: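 The radiotracer (3.7 MBq in 100 μL water) was added to 1 mL of freshly prepared murine plasma and incubated at 37 °C for 4 h. Radiochemical purity was assayed by HPLC at 1, 2 and 4 h.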
# [8] = system: Spleen; test: Biodistribution in ICR mouse spleen at 370 kBq, iv after 60 mins by gamma-counting analysis in presence of haloperidol relative to control; type: ADME, organism-based; details: in vivo, 1 h
# Procedure, shortened: (§4)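 Male ICR mice, n = 5 per group, received saline (0.1 mL) or haloperidol (0.1 mL, 1.0 mg/kg) via tail vein 5 min before the radiotracer (370 kBq, 0.1 mL, iv). Killed by decapitation at 60 min. Tissues were excised, weighed and gamma-counted. Values are % ID/g (stomach as % ID/organ) and percent change versus saline controls, compared by two-tailed independent Student's t test, p ≤ 0.05.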
# [9] = system: Brain; test: Biodistribution in ICR mouse brain assessed as reduction in radiotracer uptake at 370 kBq, iv after 60 minutes by gamma-counting analysis in presence of haloperidol; type: ADME, organism-based; details: in vivo, 1 h
# Procedure, shortened: (§5)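 Male ICR mice got saline or a blocker (haloperidol, (S)-(−)-raclopride, fluvoxamine or tamoxifen; 0.1 mL, 2.2 μmol/kg) via tail vein 5 min before 370 kBq tracer iv. Brain was γ-counted at 60 min and compared with saline controls by two-tailed Student's t test, p ≤ 0.05.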
# [10] = system: Spleen; test: Biodistribution in ICR mouse spleen assessed as reduction in radiotracer uptake at 370 kBq, iv after 60 minutes by gamma-counting analysis in presence of SA4503 relative to control; type: ADME, organism-based; design: scale not given: the % may be the effect or the level left; details: in vivo, 1 h
# Procedure, shortened: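 Male ICR mice were given saline or SA4503 (0.1 mL; 2, 5 or 10 μmol/kg) via tail vein 5 min before [18F]radiotracer (370 kBq, 0.1 mL, iv). Killed at 60 min. Organs were gamma-counted as % ID/g and reduction was computed versus saline controls. Two-tailed independent Student's t test, p ≤ 0.05.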
# [11] = system: Stomach; test: Biodistribution in ICR mouse stomach assessed per organ at 370 kBq, iv after 30 mins by gamma-counting analysis; type: ADME, organism-based; details: in vivo, 0.5 h; procedure, shortened: as §1
# [12] = system: Bone; test: Biodistribution in ICR mouse bone at 370 kBq, iv after 2 mins by gamma-counting analysis; type: ADME, organism-based, Bone element; details: in vivo
# Procedure, shortened: (§6)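 Male ICR mice (n = 5 per group) got 370 kBq tracer in 0.1 mL saline by iv injection. They were decapitated at 2, 30, 60 or 120 min, and organs were weighed and γ-counted. %ID/g was found against diluted aliquots of the injected dose, decay-corrected, and given as mean ± SD.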
# [13] = system: Heart; test: Biodistribution in ICR mouse heart at 370 kBq, iv after 30 mins by gamma-counting analysis; type: ADME, organism-based; details: in vivo, 0.5 h; procedure, shortened: as §6
# [14] = system: Kidney; test: Biodistribution in ICR mouse kidney at 370 kBq, iv after 60 mins by gamma-counting analysis in presence of haloperidol relative to control; type: ADME, organism-based; details: in vivo, 1 h; procedure, shortened: as §3
# [15] = system: Blood; test: Biodistribution in ICR mouse blood at 370 kBq, iv after 60 mins by gamma-counting analysis in presence of haloperidol relative to control; type: ADME, organism-based; details: in vivo, 1 h; procedure, shortened: as §3
# [16] = system: Stomach; test: Biodistribution in ICR mouse stomach assessed per organ at 370 kBq, iv after 60 mins by gamma-counting analysis; type: ADME, organism-based; details: in vivo, 1 h; procedure, shortened: as §1
# [17] = system: Brain; test: Biodistribution in ICR mouse brain assessed as reduction in radiotracer uptake at 370 kBq, iv after 60 minutes by gamma-counting analysis in presence of fluvoxamine; type: ADME, organism-based; details: in vivo, 1 h; procedure, shortened: as §5
# [18] = system: Liver; test: Biodistribution in ICR mouse liver at 370 kBq, iv after 60 mins by gamma-counting analysis; type: ADME, organism-based; details: in vivo, 1 h; procedure, shortened: as §6
# [19] = system: Kidney; test: Biodistribution in ICR mouse kidney at 370 kBq, iv after 30 mins by gamma-counting analysis; type: ADME, organism-based; details: in vivo, 0.5 h; procedure, shortened: as §6
# [20] = system: Heart; test: Biodistribution in ICR mouse heart at 370 kBq, iv after 60 mins by gamma-counting analysis in presence of haloperidol relative to control; type: ADME, organism-based; details: in vivo, 1 h; procedure, shortened: as §3
# [21] = system: Muscle tissue; test: Biodistribution in ICR mouse muscle at 370 kBq, iv after 120 mins by gamma-counting analysis; type: ADME, organism-based; details: in vivo, 2 h; procedure, shortened: as §1
# [22] = system: Spleen; test: Biodistribution in ICR mouse spleen at 370 kBq, iv after 30 mins by gamma-counting analysis; type: ADME, organism-based; details: in vivo, 0.5 h; procedure, shortened: as §1
# [23] = system: Intestine; test: Biodistribution in ICR mouse intestine assessed per organ at 370 kBq, iv after 60 mins by gamma-counting analysis; type: ADME, organism-based; details: in vivo, 1 h; procedure, shortened: as §2
# [24] = system: Kidney; test: Biodistribution in ICR mouse kidney at 370 kBq, iv after 2 mins by gamma-counting analysis; type: ADME, organism-based; details: in vivo; procedure, shortened: as §6
# [25] = system: Stomach; test: Biodistribution in ICR mouse stomach assessed per organ at 370 kBq, iv after 60 mins by gamma-counting analysis in presence of haloperidol relative to control; type: ADME, organism-based; details: in vivo, 1 h; procedure, shortened: as §4
# [26] = Ratio of drug uptake from ICR mouse brain to blood after 2 mins; type: ADME, tissue-based; details: brain and blood
# [27] = system: Lung; test: Biodistribution in ICR mouse lung at 370 kBq, iv after 60 mins by gamma-counting analysis in presence of haloperidol relative to control; type: ADME, organism-based; details: in vivo, 1 h; procedure, shortened: as §4
Drug uptake [1] [%ID],Kp at 2 h [2],Drug uptake [3] [%ID],Kp at 0.5 h [5],Drug uptake [6] [%],Drug uptake [8] [%],Drug uptake [11] [%ID],Drug uptake [12] [% ID/g],Drug uptake [13] [% ID/g],Drug uptake [14] [%],Drug uptake [15] [%],Drug uptake [16] [%ID],Drug uptake [18] [% ID/g],Drug uptake [19] [% ID/g],Drug uptake [20] [%],Drug uptake [21] [% ID/g],Drug uptake [22] [% ID/g],Drug uptake [23] [%ID],Drug uptake [24] [% ID/g],Drug uptake [25] [%],SMILES,also measured
1.45,7.5,7.17,12.9,-7,5,1.09,2.74,14.39,-47,352,0.9,13.87,13.16,-61,4.01,8.2,7.81,18.76,208,[18F]CCOc1ccc(CN2CCC3(CC2)OCc2ccccc23)cc1,Drug uptake [4]: Active; Stability [7]: Stable; Drug uptake [9]: Active; Activity [10]: 29%; Drug uptake [17]: Active; Kp at 2 min [26]: 4.7; Drug uptake [27]: -76%
2.19,1.1,4.04,1.8,30,-32,2,3.38,2.95,11,17,1.45,6.32,5.09,17,2.62,7.64,4.68,16.45,28,[18F]CCOCCOCCOc1ccc(CN2CCC3(CC2)OCc2ccccc23)cc1,Kp at 2 min [26]: 2.9; Drug uptake [27]: 6%

# — ChEMBL document CHEMBL2346503, “Synthesis and evaluation of novel (18)F-labeled spirocyclic piperidine derivatives as σ1 receptor ligands for positron emission tomography imaging” (J Med Chem, 2013)
